Each structure is given as a SMILES string. The source made the active and inactive calls. No cut-off for these calls is given here.

As usually defined, the Kd is the concentration at which binding is half-saturated.

Experiment [1] has as its system Pseudomonas aeruginosa. Nature of the experiment: Growth inhibition of Pseudomonas aeruginosa MPA01 at >250 uM. Type of experiment: functional, organism-based. In outline: (§1)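 MPA01 grown 8 h at 37 °C, then diluted to OD600 0.05 in iron-restricted succinate minimal medium pH 7.0 with heme as iron source. Compound added from DMSO at 10-1500 µM. Incubated 10 h at 37 °C with aeration in 96-well format, then OD600 read.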

For another experiment, the target named is T1, Heme oxygenase (Pseudomonas aeruginosa, UniProt O69002).
T1 sequence (O69002 whole entry): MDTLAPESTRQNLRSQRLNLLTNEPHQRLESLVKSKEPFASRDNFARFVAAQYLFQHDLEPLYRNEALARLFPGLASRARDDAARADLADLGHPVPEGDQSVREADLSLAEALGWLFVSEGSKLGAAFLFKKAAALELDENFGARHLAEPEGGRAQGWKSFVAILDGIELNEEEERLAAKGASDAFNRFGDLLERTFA
Nature of the experiment: Binding affinity to Pseudomonas aeruginosa heme oxygenase. In outline:
(§2)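 Fluorescence titration of purified apoprotein (1 µM; residual biliverdin removed by chromatofocusing) in 20 mM Tris-HCl pH 7.5. Compound added at 0.05-500 µM from DMSO stock. Mean of three experiments.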

Experiment [2] can be described thus: Binding affinity to Neisseria meningitidis heme oxygenase. In outline: as §2
A further experiment relates to Neisseria meningitidis. Nature of the experiment: Inhibition of Neisseria meningitidis heme oxygenase-mediated biliveridin production in Escherichia coli BL21 at 1500 uM. In outline: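 E. coli BL21(DE3) with leaky nm-HO expression grown overnight (16 h) in LB with 100 µg/mL ampicillin, with or without 1500 µM compound, no iron restriction. Cells lysed with 50 µM β/δ-biliverdin added as internal standard. Biliverdin extracted into chloroform, converted to dimethyl esters, analysed by HPLC. α-Biliverdin peak integrated against the standard.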

The test system of experiment [3] is Pseudomonas aeruginosa. The experiment can be described thus: Growth inhibition of Pseudomonas aeruginosa MPA01 at <250 uM. Type of experiment: functional, organism-based. In outline:
as §1

The subject of experiment [4] is Pseudomonas aeruginosa. The experiment can be described thus: Growth inhibition of Pseudomonas aeruginosa MPA01 in presence of haemoglobin. Type of experiment: functional. The arrangement: scale not given: the % may be the effect or the level left. Summed up:
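MPA01 diluted to OD600 0.05 in succinate minimal medium pH 7.0 with 25 µM hemoglobin as sole iron source, with or without compound (DMSO). 10 h endpoint OD600 at 0-1500 µM, or hourly OD600 over 12 h at 500 µM, 37 °C with aeration. Compared with 40 µM Fe(III) pyoverdine cultures. Mean of three experiments.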

Consider `O=C(O)/C=C/C(=O)Nc1ccc(Nc2ccccc2)cc1`, for which the result in the experiment on Pseudomonas aeruginosa [1] and in the experiment with Neisseria meningitidis was Active. In addition, the Kd at Heme oxygenase amounted to 20.1 µM; in experiment [2] it was 15.6 µM. Further, the result with Pseudomonas aeruginosa [3] was inactive. Also, in the experiment on Pseudomonas aeruginosa [4], the Activity is on record as 40%.
Consider `O=C(Nc1ccc(-c2cn3ccccc3n2)cc1)c1ccccc1[N+](=O)[O-]`, for which the Kd at Heme oxygenase was 6.1 µM; in experiment [2], 20.9 µM. For the same compound, the outcome in the experiment with Neisseria meningitidis was Active. In addition, in the experiment with Pseudomonas aeruginosa [3], the outcome was inactive.
For the compound `O=C1C(O)=C/C(=N\c2ccccc2O)c2ccccc21`, the Kd came out at 72.8 µM on Heme oxygenase and 28.8 µM in experiment [2]. The result with Neisseria meningitidis and in the experiment on Pseudomonas aeruginosa [3] was inactive.
On to `O=C(Cc1ccc(Cl)cc1)N/N=C/c1c[nH]c2ccccc12`, for which the result in the experiment on Pseudomonas aeruginosa [1] and with Neisseria meningitidis was Active. Besides, the Kd in experiment [2] came to 14.1 µM. The outcome in the experiment with Pseudomonas aeruginosa [3] was inactive. The Activity in the experiment on Pseudomonas aeruginosa [4] was 40%.
In the case of `O=C(NNC(=O)c1ccncc1)c1ccncc1`, the result in the experiment on Neisseria meningitidis and with Pseudomonas aeruginosa [3] was inactive.
`CN(C)c1ccc(/C=N/NC(=N)N)cc1` yielded a Kd in experiment [2] of 22.9 µM. In addition, in the experiment with Neisseria meningitidis, the outcome was Active. Besides, the outcome in the experiment on Pseudomonas aeruginosa [3] was inactive.
For `N=C(N/N=C\c1cccnc1)N/N=C\c1cccnc1`, in that order: 12.2 µM, “Active” and “inactive”.

For the origin of these results see ChEMBL document CHEMBL1148707, “Inhibition of the bacterial heme oxygenases from Pseudomonas aeruginosa and Neisseria meningitidis: novel antimicrobial targets” (J Med Chem, 2007).
